Each structure is given as a SMILES string.

Tested on in one assay: not listed separately
Kind of assay: Binding affinity to N-terminally His-tagged Mycobacterium tuberculosis BioA overexpressed in Escherichia coli by ITC method. The method in brief: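 BioA loaded with PLP by adding 1 mM PLP after size exclusion, then buffer-exchanged into 25 mM HEPES pH 7.5, 50 mM NaCl. Titrated at 25 °C: 10 μM BioA, ligand 100 μM with DMSO matched, 2 μL injections 150 s apart, 750 rpm. First injection discarded; dilution heats corrected; curve fit gives KA, KD = 1/KA. Triplicate, mean ± standard error.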
On to `O=C1CCc2cc(N3CCN(C(=O)c4cccc(Cl)c4)CC3)ccc21`, for which binding was put at a Kd of 132 nM.

`O=C1CCc2cc(N3CCN(C(=O)c4ccc5c(c4)OCO5)CC3)ccc21` yielded a dissociation constant Kd of 74 nM.

Turning to `CN1Cc2cc(N3CCN(C(=O)c4cccc(Cl)c4)CC3)ccc2C1=O`, binding was characterised by a dissociation constant (Kd) of 866 nM.

Compound `CC(=O)c1ccc(N2CCN(C(=O)c3cccc(Cl)c3)CC2)cc1` returned an equilibrium dissociation constant (Kd) of 157 nM.

On to `O=C1OCc2cc(N3CCN(C(=O)c4cccc(Cl)c4)CC3)ccc21`, for which the Kd is 685 nM. Compared with the last compound, the Kd is about 4.4-fold higher.

`CC(=O)c1ccc(N2CCN(C(=O)c3cccc(Cl)c3)CC2)s1`: the equilibrium dissociation constant (Kd) amounted to 322 nM.

`CC(=O)c1ccc(N2CCN(C(=O)c3ccc4c(c3)OCO4)CC2)cc1`: the Kd came to 108 nM.

In a further assay the test system is Mycobacterium tuberculosis. Kind of assay: Inhibition of Bio-A overexpressed in Mycobacterium tuberculosis in presence of anhydrotetracycline after 9 days. The method in brief: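 BioA-overexpressing or BioA-underexpressing Mtb strains were pregrown in Sauton's with 1 μM biotin, washed twice, and seeded at OD580 0.03 in biotin-free medium with 200 ng/mL anhydrotetracycline to set BioA expression. Compounds were tested at 0.2–50 μM final at 37 °C. OD580 was read after 9 days. MIC is the concentration giving 50% inhibition. Triplicate, two biological replicates.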
As to `CCCCCC(=O)N1CCN(c2ccc(C(C)=O)cc2)CC1`, the MIC50 came to 47.6 µM.

Take `CC(=O)c1ccc(N2CCN(C(=O)c3ccc4c(c3)OCCO4)CC2)cc1`: the MIC50 is more than 50 µM.

For `CC(=O)c1cccc(N2CCN(C(=O)c3cccc(Cl)c3)CC2)c1`, the MIC50 was more than 50 µM.

As to `O=C1CCc2cc(N3CCN(C(=O)c4cccc(Cl)c4)CC3)ccc21`, the MIC50 is 8.1 µM.

As to `CC(=O)c1ccc(-c2cn(Cc3cccc(Cl)c3)nn2)cc1`, the MIC50 is more than 50 µM.

On to `O=C1CCc2cc(N3CCN(C(=O)c4ccc5c(c4)OCO5)CC3)ccc21`, for which the MIC50 amounted to 2.8 µM.

As to `CC(=O)c1ccc(N2CCN(C(=O)c3cc(Cl)cc(Cl)c3)CC2)cc1`, the MIC50 was more than 50 µM.

Consider `C/C(=N\O)c1ccc(N2CCN(C(=O)c3cccc(Cl)c3)CC2)cc1`, for which the MIC50 was more than 50 µM.

For the compound `Cc1noc(-c2ccc(N3CCN(C(=O)c4cccc(Cl)c4)CC3)cc2)n1`, the MIC50 is more than 50 µM.

Take `O=C(c1cccc(Cl)c1)N1CCN(c2ccc(-c3ccno3)cc2)CC1`: the MIC50 amounted to 38.9 µM.

For `Cn1nnnc1-c1ccc(N2CCN(C(=O)c3cccc(Cl)c3)CC2)cc1`, the MIC50 is more than 50 µM.

As for `CC(=O)c1ccc(N2CCN(C(=O)CC(C)C)CC2)cc1`, the MIC50 was more than 50 µM.

In the case of `CCCC(=O)N1CCN(c2ccc(C(C)=O)cc2)CC1`, the MIC50 was more than 50 µM.

On to `CC(=O)c1ccc(N2CCC(C(=O)c3cccc(Cl)c3)CC2)cc1`, for which the MIC50 worked out at 9.2 µM.

`CC(=O)c1ccc(N2CCN(C(=O)c3cnn(C)c3)CC2)cc1`: the MIC50 was more than 50 µM.

As for `COc1cc(Cl)cc(C(=O)N2CCN(c3ccc(C(C)=O)cc3)CC2)c1`, the MIC50 is more than 50 µM.

Consider `CN1Cc2cc(N3CCN(C(=O)c4cccc(Cl)c4)CC3)ccc2C1=O`, for which the MIC50 was more than 50 µM.

In the case of `CC(=O)c1ccc(N2CCN(C(=O)c3cncc(Cl)c3)CC2)cc1`, the MIC50 is more than 50 µM.

Take `COc1ccc(-c2ccc(N3CCN(C(=O)c4cccc(Cl)c4)CC3)cc2)nc1`: the MIC50 is more than 50 µM.

For `CC(=O)c1ccc(N2CCN(C(=O)c3cccc(Cl)c3)CC2)cc1`, the MIC50 is 7.5 µM.

For `O=C1OCc2cc(N3CCN(C(=O)c4cccc(Cl)c4)CC3)ccc21`, the MIC50 was more than 50 µM.

With `CC(=O)c1ccc(N2CCN(C(=O)c3cccc(Cl)c3)CC2)s1`, the MIC50 is 7.6 µM.

In the case of `O=C(c1cccc(Cl)c1)N1CCN(c2ccc(-c3ccccn3)cc2)CC1`, the MIC50 is more than 50 µM.

As for `CCC(=O)N1CCN(c2ccc(C(C)=O)cc2)CC1`, the MIC50 is more than 50 µM.

Regarding `O=C(c1cccc(Cl)c1)N1CCN(c2ccc([N+](=O)[O-])cc2)CC1`, the MIC50 stood at 20.9 µM.

With `CC(=O)c1ccc(-c2cn(Cc3cccc(Cl)c3)nn2)s1`, the MIC50 was more than 50 µM.

For `CC(=O)c1ccc(N2CCN(C(=O)c3cscn3)CC2)cc1`, the MIC50 is more than 50 µM.

Regarding `CC(=O)c1ccc(N2CCN(C(=O)c3ccc4c(c3)OCO4)CC2)cc1`, the MIC50 is 31.1 µM and the MIC90 was more than 50 µM.

As to `N#Cc1ccc(N2CCN(C(=O)c3cccc(Cl)c3)CC2)cc1`, the MIC50 was found to be 45.9 µM.

With `CC(=O)c1ccc(N2CCN(C(=O)c3ccc4c(c3)OCCCO4)CC2)cc1`, the MIC50 was more than 50 µM.

With `COC(=O)c1ccc(N2CCN(C(=O)c3cccc(Cl)c3)CC2)cc1`, the MIC50 was more than 50 µM.

`CC(=O)c1ccc(N2CCN(C(=O)c3cccnc3)CC2)cc1`: the MIC50 was more than 50 µM.

Regarding `CC(=O)c1ccc(N2CCN(C(=O)c3ccc(Cl)c(Cl)c3)CC2)cc1`, the MIC50 worked out at 17.7 µM.

Consider `CC(=O)c1ccc(N2CCC(C(=O)c3ccc4c(c3)OCO4)CC2)cc1`, for which the MIC50 is more than 50 µM.

Turning to `O=C(c1cccc(Cl)c1)N1CCN(c2ccc3c(c2)COC3)CC1`, the MIC50 is more than 50 µM.

The values are drawn from ChEMBL document CHEMBL4011626, “Structure-Based Optimization of Pyridoxal 5'-Phosphate-Dependent Transaminase Enzyme (BioA) Inhibitors that Target Biotin Biosynthesis in Mycobacterium tuberculosis” (J Med Chem, 2017).
